Data: ChEMBL document CHEMBL1135723, “New type of metalloproteinase inhibitor: design and synthesis of new phosphonamide-based hydroxamic acids” (J Med Chem, 2002)

Tests used:
[1] = target: T1, Disintegrin and metalloproteinase domain-containing protein 9 (Homo sapiens, UniProt Q13443); experiment: Inhibition of the heparin binding epidermal growth factor (HB-EGF) release from fibrosarcoma HT1080 transfectants expressing […] (AP) tagged HB-EGF stimulated by 12-O-tetradecanoylphorbol 13-acetate(TPA).
T1 sequence (Q13443 whole entry): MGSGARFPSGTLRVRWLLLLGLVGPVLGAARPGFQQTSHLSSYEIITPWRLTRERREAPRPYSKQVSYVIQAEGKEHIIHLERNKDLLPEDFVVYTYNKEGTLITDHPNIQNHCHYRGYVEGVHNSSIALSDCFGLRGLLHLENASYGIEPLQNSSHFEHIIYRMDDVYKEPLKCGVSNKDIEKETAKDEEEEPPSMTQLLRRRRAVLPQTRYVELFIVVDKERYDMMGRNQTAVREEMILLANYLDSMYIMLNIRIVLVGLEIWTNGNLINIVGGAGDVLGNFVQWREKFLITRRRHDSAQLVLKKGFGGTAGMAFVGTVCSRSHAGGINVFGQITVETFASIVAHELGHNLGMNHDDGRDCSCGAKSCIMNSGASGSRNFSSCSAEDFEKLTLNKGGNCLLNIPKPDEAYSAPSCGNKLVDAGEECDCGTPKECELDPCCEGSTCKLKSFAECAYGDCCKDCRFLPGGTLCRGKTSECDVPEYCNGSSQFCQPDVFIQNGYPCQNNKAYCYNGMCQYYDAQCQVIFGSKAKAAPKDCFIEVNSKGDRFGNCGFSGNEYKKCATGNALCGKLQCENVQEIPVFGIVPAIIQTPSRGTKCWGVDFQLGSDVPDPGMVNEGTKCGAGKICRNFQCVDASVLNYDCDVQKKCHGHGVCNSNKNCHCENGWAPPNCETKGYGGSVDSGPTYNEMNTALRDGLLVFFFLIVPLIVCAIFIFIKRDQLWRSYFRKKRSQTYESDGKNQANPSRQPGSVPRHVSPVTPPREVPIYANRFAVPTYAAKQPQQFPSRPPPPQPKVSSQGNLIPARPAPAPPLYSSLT
Procedure, shortened: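 HT-1080 transfectants in MEM/10% FCS seeded at 2 × 10⁵ cells/well, grown 24 h, PBS-washed, preincubated 30 min with compound in MEM containing 1% DMSO. Stimulated with TPA (60 nM) for 60 min. Supernatant heated 10 min at 65 °C to kill endogenous phosphatases, then incubated 2 h with p-nitrophenyl phosphate (1 mg/mL) in 1 M diethanolamine, pH 9.8; A405. IC50 from a concentration series.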

[2] = target: Matrix metalloproteinase-9 (Homo sapiens, UniProt P14780); experiment: Inhibitory activity against matrix metalloprotease-9 (MMP-9)(gelatinase-B).
Chain of Matrix metalloproteinase-9 (P14780 whole entry): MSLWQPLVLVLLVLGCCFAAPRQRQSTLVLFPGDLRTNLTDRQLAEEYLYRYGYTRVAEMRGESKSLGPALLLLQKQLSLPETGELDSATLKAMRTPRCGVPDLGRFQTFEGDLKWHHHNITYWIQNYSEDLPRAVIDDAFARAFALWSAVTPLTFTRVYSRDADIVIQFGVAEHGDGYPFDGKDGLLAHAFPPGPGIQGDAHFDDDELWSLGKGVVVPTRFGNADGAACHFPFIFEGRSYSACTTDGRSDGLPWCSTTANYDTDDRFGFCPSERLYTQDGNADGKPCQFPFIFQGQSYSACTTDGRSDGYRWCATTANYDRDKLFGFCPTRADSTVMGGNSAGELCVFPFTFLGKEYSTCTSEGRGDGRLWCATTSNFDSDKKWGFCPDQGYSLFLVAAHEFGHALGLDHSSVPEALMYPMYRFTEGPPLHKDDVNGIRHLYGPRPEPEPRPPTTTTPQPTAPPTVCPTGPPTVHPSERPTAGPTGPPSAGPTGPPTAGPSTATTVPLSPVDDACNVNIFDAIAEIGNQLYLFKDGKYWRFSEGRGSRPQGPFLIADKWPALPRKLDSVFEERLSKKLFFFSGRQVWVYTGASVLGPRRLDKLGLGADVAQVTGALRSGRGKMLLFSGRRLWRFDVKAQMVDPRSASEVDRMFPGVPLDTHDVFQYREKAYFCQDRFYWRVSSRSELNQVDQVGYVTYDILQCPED

Stromelysin-1 = Stromelysin-1 (Homo sapiens, UniProt P08254); experiment: Inhibitory activity against matrix metalloprotease-3 (MMP-3)(stromelysin-1).
Chain of Stromelysin-1 (P08254 whole entry): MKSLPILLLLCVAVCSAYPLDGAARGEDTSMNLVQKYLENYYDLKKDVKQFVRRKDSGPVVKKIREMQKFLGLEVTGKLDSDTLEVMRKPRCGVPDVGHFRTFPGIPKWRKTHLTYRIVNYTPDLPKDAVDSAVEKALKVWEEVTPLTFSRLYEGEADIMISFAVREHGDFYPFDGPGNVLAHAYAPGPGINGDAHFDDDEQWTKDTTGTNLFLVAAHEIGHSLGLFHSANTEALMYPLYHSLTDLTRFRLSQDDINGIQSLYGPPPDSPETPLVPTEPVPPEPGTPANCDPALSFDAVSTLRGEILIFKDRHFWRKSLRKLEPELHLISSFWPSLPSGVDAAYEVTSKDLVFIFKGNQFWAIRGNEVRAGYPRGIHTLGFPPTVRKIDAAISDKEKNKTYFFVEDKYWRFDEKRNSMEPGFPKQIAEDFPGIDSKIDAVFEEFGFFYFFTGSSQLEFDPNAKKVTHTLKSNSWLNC
Procedure, shortened: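 Recombinant human MMP-3 activated with 1 mM p-aminophenylmercuric acetate, 1 h, 37 °C. Compound in 50 mM Tris, 150 mM NaCl, 10 mM CaCl2, 0.05% Brij-35, pH 7.5, preincubated with enzyme 10 min at 37 °C. Fluorescence-quenched peptide substrate added, 2 h at 37 °C; Ex/Em 320/405 nm. Ki from percent inhibition and substrate Km.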

Interstitial collagenase = target: T2, Interstitial collagenase (Homo sapiens, UniProt P03956); experiment: Inhibitory activity against matrix metalloprotease-1 (MMP-1)(recombinant human collagenase-1).
T2 sequence (P03956 whole entry): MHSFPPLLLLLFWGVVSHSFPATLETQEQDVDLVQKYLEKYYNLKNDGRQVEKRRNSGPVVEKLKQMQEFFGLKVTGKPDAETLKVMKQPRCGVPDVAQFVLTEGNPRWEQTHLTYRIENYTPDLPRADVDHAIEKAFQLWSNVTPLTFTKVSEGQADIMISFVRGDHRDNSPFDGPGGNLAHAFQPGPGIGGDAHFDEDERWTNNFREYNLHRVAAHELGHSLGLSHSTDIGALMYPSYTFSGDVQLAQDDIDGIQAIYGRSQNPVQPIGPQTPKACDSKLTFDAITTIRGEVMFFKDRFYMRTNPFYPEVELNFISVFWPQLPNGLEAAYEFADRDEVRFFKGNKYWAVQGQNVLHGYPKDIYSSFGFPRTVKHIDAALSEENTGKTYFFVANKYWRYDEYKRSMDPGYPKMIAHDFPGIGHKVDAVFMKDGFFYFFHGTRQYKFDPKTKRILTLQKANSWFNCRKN

[3] = target: Disintegrin and metalloproteinase domain-containing protein 17 (Homo sapiens, UniProt P78536); experiment: Inhibitory activity against tumor necrosis factor alpha converting enzyme (TACE) from human acute monocytic leukemia cell line.
Chain of Disintegrin and metalloproteinase domain-containing protein 17 (P78536 whole entry, the tested form may be a part): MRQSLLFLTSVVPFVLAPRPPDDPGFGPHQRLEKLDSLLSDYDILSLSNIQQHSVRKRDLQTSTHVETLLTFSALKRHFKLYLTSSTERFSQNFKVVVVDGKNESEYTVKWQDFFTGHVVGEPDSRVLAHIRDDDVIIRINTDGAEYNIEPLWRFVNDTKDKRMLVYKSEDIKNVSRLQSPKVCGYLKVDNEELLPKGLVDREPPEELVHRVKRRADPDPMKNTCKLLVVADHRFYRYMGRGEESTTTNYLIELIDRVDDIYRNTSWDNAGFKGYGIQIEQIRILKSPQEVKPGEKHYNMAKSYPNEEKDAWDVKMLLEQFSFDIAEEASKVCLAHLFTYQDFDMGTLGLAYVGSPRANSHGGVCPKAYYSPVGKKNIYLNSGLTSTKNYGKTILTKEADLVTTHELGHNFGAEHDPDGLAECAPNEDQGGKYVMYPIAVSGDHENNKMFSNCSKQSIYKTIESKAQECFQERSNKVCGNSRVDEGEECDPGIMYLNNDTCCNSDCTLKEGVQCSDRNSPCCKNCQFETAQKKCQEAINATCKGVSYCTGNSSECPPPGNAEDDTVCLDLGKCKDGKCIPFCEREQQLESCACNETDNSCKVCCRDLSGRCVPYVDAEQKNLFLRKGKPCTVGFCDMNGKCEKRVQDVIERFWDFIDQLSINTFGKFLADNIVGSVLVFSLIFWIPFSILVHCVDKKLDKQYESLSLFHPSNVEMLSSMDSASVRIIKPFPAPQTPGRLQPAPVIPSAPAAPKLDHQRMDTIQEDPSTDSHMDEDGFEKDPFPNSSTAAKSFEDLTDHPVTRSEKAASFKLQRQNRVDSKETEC

SMILES | IC50 [1] [nM] | Ki [2] [nM] | Ki (Stromelysin-1) [nM] | Ki (Interstitial collagenase) [nM] | Ki [3] [nM]
CCOCCOc1ccc(P(=O)(OCC)N2Cc3ccccc3CC2C(=O)NO)cc1 (configuration not stated) | 70 | 14.2 | 29.6 | > 850 | 2.98
CCOP(=O)(c1ccccc1)N1Cc2ccccc2CC1C(=O)NO (configuration not stated) | 370 | 42.7 | 34.9 | 11.4 | 11.2
CCOP(=O)(/C=C/c1ccccc1)N1Cc2ccccc2CC1C(=O)NO (configuration not stated) | 910 | 88.8 | 29.7 | 160 | 37.4
COc1ccc(P(=O)(OCCc2ccccn2)N2Cc3ccccc3CC2C(=O)NO)cc1 (configuration not stated) | 180 | 3.42 | 6.41 | 3.14 | 120
CCOCCOP(=O)(c1ccc(OC)cc1)N1Cc2ccccc2CC1C(=O)NO (configuration not stated) | 510 | 6.36 | 5.43 | 6.75 | 18.9
COc1ccc(P(=O)(OC)N2Cc3ccccc3CC2C(=O)NO)cc1 (configuration not stated) | 70 | 2.03 | 2.95 | 3.64 | 8.92
CCOP(=O)(CCc1ccccc1)N1Cc2ccccc2CC1C(=O)NO (configuration not stated) | 700 | 38.3 | 11.6 | 20.8 | 14.2
CCOP(=O)(c1ccc(N)cc1)N1Cc2ccccc2CC1C(=O)NO (configuration not stated) | 660 | 95.6 | 162 | 58.8 | 75.8
CCOP(=O)(c1cccc(F)c1)N1Cc2ccccc2CC1C(=O)NO (configuration not stated) | 830 | 80.1 | 51.4 | 27.1 | 22.8
CCOP(=O)(c1cccs1)N1Cc2ccccc2CC1C(=O)NO (configuration not stated) | 890 | 59.2 | 67 | 18.7 | 59.6
CCOP(=O)(c1ccc(OC)cc1)N1CCN(C(=O)OCc2ccccc2)CC1C(=O)NO (configuration not stated) | 430 | 5.2 | 14.9 | 20.1 | 7.99
CCO[P@@](=O)(c1ccc(OC)cc1)N1Cc2ccccc2CC1C(=O)NO (some centres not stated) | 230 | 5.05 | 5.2 | 4.58 | 7.15
CCOP(=O)(c1ccc(OC)cc1)N1CCCC1C(=O)NO (configuration not stated) | > 10000 | 316 | 527 | > 850 | > 780
CCOP(=O)(c1ccccc1F)N1Cc2ccccc2CC1C(=O)NO (configuration not stated) | 1060 | 32.1 | 47.8 | 24 | 73.6
CCOP(=O)(c1ccc(OC)cc1)N1Cc2[nH]c3ccccc3c2CC1C(=O)NO (configuration not stated) | 800 | 1.13 | 2.04 | 2.02 | 2.2
CCN(CC)CCOP(=O)(c1ccc(OC)cc1)N1Cc2ccccc2CC1C(=O)NO (configuration not stated) | 1140 | 16.7 | 82.4 | 10.7 | 33.2
CCCCCCOP(=O)(c1ccc(OC)cc1)N1Cc2ccccc2CC1C(=O)NO (configuration not stated) | 1600 | 6.57 | 5.19 | 10.9 | 32.7
COc1ccc(P(=O)(OC(C)C)N2Cc3ccccc3CC2C(=O)NO)cc1 (configuration not stated) | 2240 | 23.2 | 24.4 | 17.8 | 

SMILES | IC50 [1] [nM] | Ki [2] [nM] | Ki (Stromelysin-1) [nM] | Ki (Interstitial collagenase) [nM] | Ki [3] [nM]
COc1ccc(P(=O)(OCCc2ccccc2)N2Cc3ccccc3CC2C(=O)NO)cc1 (configuration not stated) | 3110 | 5.22 | 8.15 | 4.43 | 42.2
CCOP(=O)(c1ccc(OC)cc1)N1Cc2ccsc2CC1C(=O)NO (configuration not stated) | 520 | 3.8 | 5.2 | 4.1 | 6.45
CCOP(=O)(c1ccc(Oc2ccccc2)cc1)N1Cc2ccccc2CC1C(=O)NO (configuration not stated) | 260 | 0.08 | 0.53 | 1.81 | 7.89
CCOP(=O)(c1ccncc1)N1Cc2ccccc2CC1C(=O)NO (configuration not stated) | 2600 | 278 | 190 | 17.4 | 777
COc1ccc(P(=O)(OCCc2ccc(-c3ccccc3)cc2)N2Cc3ccccc3CC2C(=O)NO)cc1 (configuration not stated) | 3560 | 6.47 | 12.8 | 7.33 | 90.2
CCOP(=O)(c1ccc(-c2ccccc2)cc1)N1Cc2ccccc2CC1C(=O)NO (configuration not stated) | 1960 | 0.31 | 4.36 | 9.65 | 50
CCO[P@@](=O)(c1ccc(OC)cc1)N1Cc2ccccc2C[C@H]1C(=O)NO | > 10000 | 349 | > 650 | 759 | > 780
CCOP(=O)(c1ccc(F)cc1)N1Cc2ccccc2CC1C(=O)NO (configuration not stated) | 300 | 51.9 | 64.4 | 0.97 | 
CCO[P@](=O)(c1ccc(OC)cc1)N1Cc2ccccc2CC1C(=O)NO (some centres not stated) | > 10000 | > 800 | > 650 | > 850 | > 780
CCOP(=O)(c1ccc(OC)cc1)N1Cc2cc(N)ccc2CC1C(=O)NO (configuration not stated) | 190 | 11 | 12.3 | 10.7 | 37.4
CCOP(=O)(c1ccc(OC)cc1)N1Cc2nccnc2CC1C(=O)NO (configuration not stated) | 560 | 7 | 10.7 | 7.8 | 13.7
CCO[P@](=O)(c1ccc(OC)cc1)N1Cc2ccccc2C[C@H]1C(=O)NO | > 10000 | > 800 | > 650 | > 850 | > 780
CCOP(=O)(c1ccc(Oc2ccncc2)cc1)N1Cc2ccccc2CC1C(=O)NO (configuration not stated) | 660 | 0.6 | 4.85 | 39.8 | 13.8
CCOP(=O)(c1ccc(C)cc1)N1Cc2ccccc2CC1C(=O)NO (configuration not stated) | 1890 | 41.8 | 72.9 | 4.9 | 500
CCOP(=O)(c1ccc(Oc2ccc(N)cc2)cc1)N1Cc2ccccc2CC1C(=O)NO (configuration not stated) | 1670 | 0.1 | 0.5 | 6.5 | 21.7
CCCCOP(=O)(c1ccc(OC)cc1)N1Cc2ccccc2CC1C(=O)NO (configuration not stated) | 810 | 9.12 | 24 | 5.39 | 
COc1ccc(P(=O)(OCC2CCCCC2)N2Cc3ccccc3CC2C(=O)NO)cc1 (configuration not stated) | 1340 | 4.56 | 2.43 | 6.67 | 15.5
